Screening results deposited in PubChem BioAssay by Sanford-Burnham Center for Chemical Genomics.
This is a sample that favours compounds with a hit; in the whole collection about 3.3% have one here.
SENP6 inh: blocks the human protease SENP6; AID 2599; Recombinant SENP6 catalytic domain, aminoluciferin luminescence; 330,000 compounds, 1.8% hits; inhibition, % at 10 µM;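 active = inhibition above about 50% at the single tested dose, limit read from the data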
Target sequence (Q9GZR1 628-1112 limits assumed): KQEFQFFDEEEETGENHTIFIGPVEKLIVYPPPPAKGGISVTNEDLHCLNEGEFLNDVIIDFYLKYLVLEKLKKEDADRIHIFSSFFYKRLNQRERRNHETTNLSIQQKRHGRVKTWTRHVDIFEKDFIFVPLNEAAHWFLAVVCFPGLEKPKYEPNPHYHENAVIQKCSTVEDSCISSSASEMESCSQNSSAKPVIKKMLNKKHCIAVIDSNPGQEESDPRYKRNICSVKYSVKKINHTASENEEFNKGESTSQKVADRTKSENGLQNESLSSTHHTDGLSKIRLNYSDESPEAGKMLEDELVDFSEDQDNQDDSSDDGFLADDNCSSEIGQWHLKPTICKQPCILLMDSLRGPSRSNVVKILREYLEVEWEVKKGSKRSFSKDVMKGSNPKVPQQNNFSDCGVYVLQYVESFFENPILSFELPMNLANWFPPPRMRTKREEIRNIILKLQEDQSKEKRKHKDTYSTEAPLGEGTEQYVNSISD
SENP8 block-1: inhibitors of human SENP8 protease | recombinant SENP8, Nedd8 substrate fluorescence | inhibition, % at 20 µM | 360,000 compounds, 0.64% hits | AID 602440; in the data active = inhibition mostly above about 40%, no sharp cut-off; inactive = mostly below about 27%
SENP7 block: SENP7 protease inhibition; 330,000 compounds, 1.5% hits; Q9BQF6; recombinant SENP7, Z-RLRGG-aminoluciferin luminescence, 40 min; inhibition, % at 5 µM;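 active = inhibition above about 50% at the single test dose, limit read from the data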
SENP8 block-2: SENP8 protease inhibition. inhibition, % at 10 µM. Q96LD8. AID 2540. 330,000 compounds, 1.2% hits. purified SENP8, Z-RLRGG-aminoluciferin cleavage, luminescence; in the data active = inhibition above about 50%
CendR NRP1 mod: NRP-1/CendR interaction modulation; FAM-RPARPAR peptide binding to NRP-1, fluorescence polarization; inhibition, % at 25 µM; 360,000 compounds, 0.85% hits;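 active = inhibition or corrected inhibition above about 18%, plus a signal ratio from 0.5 to 1.5, limit read from the data, passing the limit was not always enough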
SENP1 inh: blocks the human SENP1 SUMO protease catalytic domain | Q9P0U3 | recombinant SENP1 catalytic domain, CyPet-SUMO1-YPet FRET cleavage | inhibition, % at 10 µM | 360,000 compounds, 0.21% hits | AID 624204;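 active = inhibition at least 30% at 10 µM, raw YFP signal under a set limit, fluorescence ratio 0.5 to 1.5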
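Controls: no-enzyme wells low, DMSO-plus-enzyme wells high control. Test system: human recombinant His6-tagged SENP1 catalytic domain enzyme. Reagent: SFCypet-SUMO1-SFYpet FRET protein substrate, 25 nM final. Doses: one dose per compound, 10 µM, 0.5% DMSO. Detection: FRET, CFP and YFP emission. Timing: 50 min reaction at room temperature.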
SENP8 conf: confirmation of human SENP8 protease inhibitors; inhibition, % at 12.5 µM; Recombinant SENP8, Z-RLRGG-aminoluciferin luminescence, 60 min; AID 488912; 6,200 compounds, 40% hits; shares compounds with SENP7 block;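 active = mean inhibition across replicates above about 50%, limit read from the data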
SENP6 conf: human SENP6 inhibition, confirmed | 6,200 compounds, 58% hits | recombinant SENP6, Z-RLRGG-aminoluciferin luminescence | inhibition, % at 12.5 µM | shares compounds with SENP7 block
SENP7 conf: confirmation of human SENP7 protease inhibitors; inhibition, % at 12.5 µM; 6,200 compounds, 69% hits; shares compounds with SENP7 block; AID 488917; recombinant SENP7, Z-RLRGG-aminoluciferin luminescence, 40 min
Casp3 select: caspase-3 inhibition (SENP selectivity assay); shares compounds with SENP7 block; purified caspase-3, Z-DEVD-aminoluciferin luminescence, 60 min; inhibition, % at 12.5 µM; 6,200 compounds, 60% hits; AID 488918;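 active = mean inhibition above about 50%, limit read from the data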
Target sequence (P42574 28-227 limits assumed): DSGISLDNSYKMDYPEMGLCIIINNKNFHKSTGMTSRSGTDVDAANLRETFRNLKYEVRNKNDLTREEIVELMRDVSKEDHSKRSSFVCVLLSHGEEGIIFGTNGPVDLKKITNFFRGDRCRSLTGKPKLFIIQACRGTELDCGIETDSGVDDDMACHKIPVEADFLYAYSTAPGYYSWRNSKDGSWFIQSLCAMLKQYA
SENP luc ctr: luminescence interference (SENP counter-screen) | Pre-incubated SENP8/Z-RLRGG-aminoluciferin, luciferase luminescence interference | inhibition, % at 12.5 µM | 6,200 compounds, 39% hits | shares compounds with SENP7 block;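 active = mean inhibition above about 50% when retested at one dose, limit read from the data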
Each line names hits and unclear results; the compound was inactive in the other large screens (follow-up assays come after a bar, where shown).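 Rule for the calls, unless noted: active = mean inhibition above about 50% in the one-dose retest (limit read from the data); inactive = the rest.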

O=C(/C=C/c1cccs1)N1CCCC1	none
CN(C)c1ccc(/C=N/NC(=O)c2ccco2)cc1	SENP6 inh 65 | SENP8 conf inactive | SENP6 conf inactive | SENP7 conf 81 | Casp3 select 83 | SENP luc ctr inactive
CC1=C(N2CCOCC2)CCC1=O	none
COc1cccc(NC(=O)c2ccccc2)c1	SENP7 block 51.0 | SENP8 conf inactive | SENP6 conf inactive | SENP7 conf 77.2 | Casp3 select 73.0 | SENP luc ctr 51.2
O=C(NCc1ccco1)c1cc(-c2ccc3c(c2)OCO3)on1	SENP7 block 53 | SENP8 conf inactive | SENP6 conf inactive | SENP7 conf inactive | Casp3 select inactive | SENP luc ctr inactive
Cc1ccc(C)c(-n2nnc3ccccc3c2=O)c1	none (no result: SENP6 inh, SENP7 block, SENP8 block-2)
COc1ccc(N/N=C(/N=Nc2nc(C)cc(=O)[nH]2)c2ccccc2)cc1	SENP6 inh 68, CendR NRP1 mod 44 | SENP8 conf inactive | SENP6 conf inactive | SENP7 conf inactive | Casp3 select inactive | SENP luc ctr inactive
O=C(Nc1ccc2c(c1)OCCO2)C(C1CC1)n1c(=O)c(-c2cc3ccccc3[nH]2)nc2ccccc21 (stereo unspecified)	none (no result: SENP6 inh, SENP7 block, SENP8 block-2)
Cc1cc(N/N=C/c2ccc3c(c2)OCO3)nc2ccccc12	SENP6 inh 59, SENP7 block 70 | SENP8 conf inactive | SENP6 conf 68 | SENP7 conf 88 | Casp3 select inactive | SENP luc ctr inactive
O=C(Nc1nnc([C@@H]2C[C@H](O)[C@@H](CO)O2)s1)c1cccc(Cl)c1	none (no result: SENP6 inh, SENP7 block, SENP8 block-2)
CN(C)c1ccc(/C=N/NC(=O)c2ccnn2C)cc1	SENP6 inh 95.4, SENP7 block 97.5, SENP8 block-2 90.7 | SENP8 conf 90.1 | SENP6 conf 90.3 | SENP7 conf 98.2 | Casp3 select 94.9 | SENP luc ctr 87.6
COc1ccc(CN(C)C(=O)[C@H]2O[C@@H](n3ccc(=O)[nH]c3=O)[C@H](O)[C@@H]2O)cc1OC	none (no result: SENP6 inh, SENP7 block, SENP8 block-2)
CC(C)NC(=O)C1(C)CN(S(C)(=O)=O)CC(=O)N1CCOc1ccccc1 (stereo unspecified)	none (no result: SENP6 inh, SENP7 block, SENP8 block-2)
Nc1[nH]c(C(=O)c2ccccc2)c(-c2ccccc2Cl)c1C(=O)c1ccccc1	none (no result: SENP6 inh, SENP7 block, SENP8 block-2)
C[C@@H](NS(=O)(=O)c1cc(Cl)ccc1F)[C@H](O)c1ccccc1	none (no result: SENP6 inh, SENP7 block, SENP8 block-2)
CC(C)C[C@@H](C)C(=O)N(Cc1ccccc1)c1ccccc1	CendR NRP1 mod 32
Cc1ccccc1N=CC1=C(O)c2ccccc2C1=O	SENP6 inh 98.1, SENP8 block-1 40.1, SENP7 block 102.2, SENP8 block-2 92.6 | SENP8 conf 94.4 | SENP6 conf 97.7 | SENP7 conf 102.4 | Casp3 select 97.3 | SENP luc ctr 54.3
c1ccc(-c2ccccn2)nc1	none
CCn1c(/C=C/c2cc[n+](C)cc2)nc2ccccc21	none
COc1ccc2cc3cc(C(=O)NC4CC4)sc3nc2c1	SENP6 inh 90.3, SENP7 block 85.2, SENP8 block-2 71.3 | SENP8 conf inactive | SENP6 conf 81.3 | SENP7 conf 98.6 | Casp3 select 92.9 | SENP luc ctr inactive
O=C1/C(=C/c2ccccc2)CCCc2ccccc21	SENP6 inh 70, SENP7 block 66, SENP8 block-2 76 | SENP8 conf 89 | SENP6 conf 93 | SENP7 conf 97 | Casp3 select 76 | SENP luc ctr 83
CCOC(=O)CNC(=O)CSc1ncnc2c1cnn2-c1ccc(Cl)cc1	none
O=C1/C(=C\c2ccc(O)cc2)SC(=S)N1/N=C/c1ccc(O)cc1	SENP6 inh 98, SENP7 block 83, SENP8 block-2 90, SENP1 inh 77 | SENP8 conf inactive | SENP6 conf inactive | SENP7 conf inactive | Casp3 select inactive | SENP luc ctr 57
NC(=O)C1CCN(S(=O)(=O)c2ccccc2[N+](=O)[O-])CC1	none
Nc1cc2c(cc1Br)-c1ccccc1C2=NO	none (no result: SENP6 inh, SENP7 block, SENP8 block-2)
N/C(=N\OC(=O)c1cccc([N+](=O)[O-])c1)c1ccccn1	SENP6 inh 50, SENP7 block 61 | SENP8 conf inactive | SENP6 conf inactive | SENP7 conf 75 | Casp3 select 80 | SENP luc ctr inactive
Cc1nonc1C(=O)N/N=C/c1ccncc1	none
CC(=O)NN1C(=O)/C(=C\c2ccc(O)cc2)SC1=S	SENP6 inh 69, SENP7 block 54, SENP8 block-2 60, SENP1 inh 55 | SENP8 conf 63 | SENP6 conf 61 | SENP7 conf 85 | Casp3 select 82 | SENP luc ctr 74
O=C(NC1CCCCC1)OC1CC2CC1[C@H]1CCCCN1C2=O (stereo partly specified)	none (no result: SENP6 inh, SENP7 block, SENP8 block-2)
CCCCCC(=O)Nc1ccc2oc(-c3cncc(Br)c3)nc2c1	SENP7 block 100.9 | SENP8 conf inactive | SENP6 conf inactive | SENP7 conf inactive | Casp3 select inactive | SENP luc ctr inactive
COC(=O)Nc1nnc(-c2ccc(OC)cc2)s1	SENP6 inh 68, SENP7 block 75 | SENP8 conf 50 | SENP6 conf 55 | SENP7 conf 85 | Casp3 select 85 | SENP luc ctr 52
CCCC1CCC(c2ccc(OCC)cc2)=CC1=O (stereo unspecified)	SENP6 inh 65 | SENP8 conf inactive | SENP6 conf inactive | SENP7 conf 71 | Casp3 select inactive | SENP luc ctr inactive
COCn1c(-c2cccc(Br)c2)nc2ccccc21	SENP6 inh 50.9 | SENP8 conf inactive | SENP6 conf inactive | SENP7 conf 65.4 | Casp3 select inactive | SENP luc ctr 54.9
COc1cccc(C(=O)Nc2cc(Cl)c(O)c(Cl)c2)c1	SENP6 inh 71.5, SENP7 block 58.8, SENP8 block-2 54.9 | SENP8 conf 64.4 | SENP6 conf 63.5 | SENP7 conf 89.2 | Casp3 select 85.0 | SENP luc ctr 67.7
